Data from ChEMBL document CHEMBL1140069, “In vitro antifungal activity of polyfunctionalized 2-(hetero)arylquinolines prepared through imino Diels-Alder reactions” (2008).

What was measured:
Format in all cases: functional
Candida tropicalis [1] = test: Antimicrobial activity against Candida tropicalis C131 isolate at 50 ug/ml after 24 hrs
Outline: (§1)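 Percent growth inhibition in 96-well microplates. Compound stocks in DMSO (≤2%) were diluted in RPMI-1640 to final 100–6.25 µg/mL, and 100 µL inoculum was added (final 200 µL). Controls were a growth well (inoculum with matching DMSO, no compound) and a sterility well (no inoculum). Inhibition was calculated against growth and sterility wells.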

Candida albicans [2] = test: Antimicrobial activity against Candida albicans C129 isolate at 100 ug/ml after 24 hrs
Outline: (§2)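 Growth-inhibition microplate test. Strains are grown on Sabouraud-chloramphenicol agar for 48 h at 30 °C, and inoculum is added to RPMI-1640 containing compound at a final 100–6.25, with DMSO ≤2%. Each strain has a growth control (same DMSO, no compound) and a sterility control.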

Candida albicans [3] = test: Antimicrobial activity against Candida albicans C129 isolate at 50 ug/ml after 24 hrs; outline: as §2
Candida albicans [4] = test: Antimicrobial activity against Candida albicans C126 isolate at 50 ug/ml after 24 hrs; outline: as §2
Candida parapsilosis [5] = test: Antimicrobial activity against Candida parapsilosis C124 isolate at 6.25 ug/ml after 24 hrs; settings: Lodderomyces parapsilosis; outline: as §1
Candida tropicalis [6] = test: Antimicrobial activity against Candida tropicalis C131 isolate at 6.25 ug/ml after 24 hrs; outline: as §1
Candida albicans [7] = test: Antimicrobial activity against Candida albicans C127 isolate at 12.5 ug/ml after 24 hrs; settings: C127, 24 h; outline: as §2
Candida albicans [8] = test: Antimicrobial activity against Candida albicans C126 isolate at 25 ug/ml after 24 hrs; outline: as §2
Pichia kudriavzevii [9] = test: Antimicrobial activity against Candida krusei C117 isolate at 12.5 ug/ml after 24 hrs; outline: as §1
Candida albicans [10] = test: Antimicrobial activity against Candida albicans C130 isolate at 50 ug/ml after 24 hrs; outline: as §2
Candida albicans [11] = test: Antimicrobial activity against Candida albicans C126 isolate at 6.25 ug/ml after 24 hrs; outline: as §2
Candida albicans [12] = test: Antimicrobial activity against Candida albicans C130 isolate at 12.5 ug/ml after 24 hrs; outline: as §2
Candida albicans [13] = test: Antimicrobial activity against Candida albicans C129 isolate at 25 ug/ml after 24 hrs; outline: as §2
Nakaseomyces glabratus [14] = test: Antimicrobial activity against Candida glabrata C115 isolate at 6.25 ug/ml after 24 hrs; outline: as §1
Candida albicans [15] = test: Antimicrobial activity against Candida albicans C128 isolate at 12.5 ug/ml after 24 hrs; outline: as §2
Candida parapsilosis [16] = test: Antimicrobial activity against Candida parapsilosis C124 isolate at 100 ug/ml after 24 hrs; settings: Lodderomyces parapsilosis; outline: as §1
Candida albicans [17] = test: Antimicrobial activity against Candida albicans C127 isolate at 6.25 ug/ml after 24 hrs; settings: C127, 24 h; outline: as §2
Candida albicans [18] = test: Antimicrobial activity against Candida albicans C126 isolate at 100 ug/ml after 24 hrs; outline: as §2
Candida albicans [19] = test: Antimicrobial activity against Candida albicans C129 isolate at 12.5 ug/ml after 24 hrs; outline: as §2
Pichia kudriavzevii [20] = test: Antimicrobial activity against Candida krusei C117 isolate at 25 ug/ml after 24 hrs; outline: as §1
Candida albicans [21] = test: Antimicrobial activity against Candida albicans C127 isolate at 100 ug/ml after 24 hrs; settings: C127, 24 h; outline: as §2
Candida albicans [22] = test: Antimicrobial activity against Candida albicans C130 isolate at 25 ug/ml after 24 hrs; outline: as §2
Pichia kudriavzevii [23] = test: Antimicrobial activity against Candida krusei C117 isolate at 100 ug/ml after 24 hrs; outline: as §1
Candida albicans [24] = test: Antimicrobial activity against Candida albicans C127 isolate at 25 ug/ml after 24 hrs; settings: C127, 24 h; outline: as §2
Nakaseomyces glabratus [25] = test: Antimicrobial activity against Candida glabrata C115 isolate at 50 ug/ml after 24 hrs; outline: as §1
Candida parapsilosis [26] = test: Antimicrobial activity against Candida parapsilosis C124 isolate at 25 ug/ml after 24 hrs; settings: Lodderomyces parapsilosis; outline: as §1
Candida parapsilosis [27] = test: Antimicrobial activity against Candida parapsilosis C124 isolate at 50 ug/ml after 24 hrs; settings: Lodderomyces parapsilosis; outline: as §1

SMILES | inhibition at 50 µg/mL (Candida tropicalis [1]) [%] | inhibition at 100 µg/mL (Candida albicans [2]) [%] | inhibition at 50 µg/mL (Candida albicans [3]) [%] | inhibition at 50 µg/mL (Candida albicans [4]) [%] | inhibition at 6.25 µg/mL (Candida parapsilosis [5]) [%] | inhibition at 6.25 µg/mL (Candida tropicalis [6]) [%] | inhibition at 12.5 µg/mL (Candida albicans [7]) [%] | inhibition at 25 µg/mL (Candida albicans [8]) [%] | inhibition at 12.5 µg/mL (Pichia kudriavzevii [9]) [%] | inhibition at 50 µg/mL (Candida albicans [10]) [%] | inhibition at 6.25 µg/mL (Candida albicans [11]) [%] | inhibition at 12.5 µg/mL (Candida albicans [12]) [%] | inhibition at 25 µg/mL (Candida albicans [13]) [%] | inhibition at 6.25 µg/mL (Nakaseomyces glabratus [14]) [%] | inhibition at 12.5 µg/mL (Candida albicans [15]) [%] | inhibition at 100 µg/mL (Candida parapsilosis [16]) [%] | inhibition at 6.25 µg/mL (Candida albicans [17]) [%] | inhibition at 100 µg/mL (Candida albicans [18]) [%] | inhibition at 12.5 µg/mL (Candida albicans [19]) [%] | inhibition at 25 µg/mL (Pichia kudriavzevii [20]) [%] | other results
c1ccc2nc(-c3ccncc3)ccc2c1 | 75 | 85 | 82 | 32 | 0 | 22 | 0 | 0 | 0 | 84 | 0 | 2 | 50 | 0 | 0 | 55 | 0 | 69 | 3 | 0 | inhibition at 100 µg/mL (Candida albicans [21]): 80%; inhibition at 25 µg/mL (Candida albicans [22]): 48%; inhibition at 100 µg/mL (Pichia kudriavzevii [23]): 66%; inhibition at 25 µg/mL (Candida albicans [24]): 0%; inhibition at 50 µg/mL (Nakaseomyces glabratus [25]): 4%; inhibition at 25 µg/mL (Candida parapsilosis [26]): 0%; inhibition at 50 µg/mL (Candida parapsilosis [27]): 5%
Cc1cc(-c2ccncc2)nc2ccccc12 | 75 | 85 | 82 | 32 | 0 | 22 | 0 | 0 | 0 | 84 | 0 | 2 | 50 | 0 | 0 | 55 | 0 | 69 | 3 | 0 | inhibition at 100 µg/mL (Candida albicans [21]): 80%; inhibition at 25 µg/mL (Candida albicans [22]): 48%; inhibition at 100 µg/mL (Pichia kudriavzevii [23]): 66%; inhibition at 25 µg/mL (Candida albicans [24]): 0%; inhibition at 50 µg/mL (Nakaseomyces glabratus [25]): 4%; inhibition at 25 µg/mL (Candida parapsilosis [26]): 0%; inhibition at 50 µg/mL (Candida parapsilosis [27]): 5%
